The structures appear in SMILES notation.

Series [1] relates to HT-29. Description: Growth inhibition of human HT-29 cells by MTT assay. It counts as functional, cell-based. The method, boiled down:
(§1)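 MTT assay in SKOV3 ovarian and HT-29 colon carcinoma cells, absorbance read at 570 nm. Triplicate wells in at least three independent assays; average IC50 reported.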

For a further series, the system named is SK-OV-3. Description: Growth inhibition of human SKOV3 cells by MTT assay. It counts as functional, cell-based. The essentials: as §1
On the technique in general: Tetrazolium dyes change colour on reduction, which living cells bring about.

A further series concerns the target Tubulin (Bos taurus, UniProt Q6B856+Q862L2+Q862F3). In words: Inhibition of bovine brain tubulin polymerization incubated for 60 mins by microplate reader based turbidimetry.
The nature of series [2]: Stability assessed as cis-trans isomerization equilibrium by mesuring remaining compound level at 1.5 x 10^-2 M exposed to UV-visible light irradiation after 1.5 hrs by LC-HRMS method. It counts as physicochemical. The settings on record: read-out: Stability.
Series [3] in a line: Stability assessed as cis-trans isomerization equilibrium by mesuring remaining compound level at 1.5 x 10^-2 M exposed to UV-visible light irradiation after 22 hrs by LC-HRMS method. The series is classed as physicochemical. The settings on record: read-out: Stability.
Series [4] can be described thus: Stability assessed as cis-trans isomerization equilibrium at 1.5 x 10^-2 M under natural light conditions after 7 days by LC-HRMS method. It counts as physicochemical. The conditions noted are these: 168 h, 15000 µM.
Series [5] concerns Mus musculus. Description: Toxicity in human HT-29 cells xenografted BALB/c mouse assessed as change in body weight at 50 mg/kg, ip administered once daily for 18 days (reference value: 2.5 g). The series is classed as organism-based. Set-up: dose 50 mg/kg, route intraperitoneal. The conditions noted are these: in vivo, 432 h. A general note: Xenograft models place foreign cells or tissue in a host animal.

Series [6] deals with HT-29. Description: Antitumor activity against human HT-29 cells xenografted in BALB/c mouse assessed as reduction in tumor volume at 50 mg/kg, ip administered once daily for 18 days. It counts as functional. The settings on record: route intraperitoneal. The method, boiled down: (§2)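 Female BALB/c nude mice (18–20 g) bearing HT-29 xenografts of around 100 mm³, randomized into six animals/treatment and twelve controls. Drug or vehicle given ip once a day for 18 days. Tumor volume and body weight recorded on d0 and d18. T/C (%) derived from relative tumor volume (Vt/Vo). Body weight change given as mean in g.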

Series [7] relates to HT-29. Description: Antitumor activity against human HT-29 cells xenografted in BALB/c mouse assessed as reduction in tumor volume at 150 mg/kg, ip administered once daily for 18 days. The series is classed as functional. The conditions noted are these: route intraperitoneal. The essentials: as §2
The test system of series [8] is HT-29. Description: Antitumor activity against human HT-29 cells xenografted in BALB/c mouse assessed as reduction in tumor volume at 50 and 150 mg/kg, ip administered once daily and measured on day 18. The series is classed as functional, organism-based. Set-up: dose 150 mg/kg. The method, boiled down: as §2
Series [9] has as its system Mus musculus. In words: Toxicity in human HT-29 cells xenografted BALB/c mouse assessed as change in body weight at 150 mg/kg, ip administered once daily for 18 days (reference value: 2.5 g). It counts as organism-based. More on the design: dose 150 mg/kg, route intraperitoneal. The settings on record: in vivo, 432 h. The method, boiled down: as §2

As a reminder, the IC50 is the concentration needed to halve the response being measured. For the molecule `COc1ccc(/C=C2\c3cc(OC)c(OC)c(OC)c3CC[C@H]2O)cc1F`, the IC50 in the series with HT-29 [1] is 220 nM; in the series with SK-OV-3 it was 720 nM.
Take `COc1ccc2c(c1)CC[C@@H](O)/C2=C/c1cc(OC)c(OC)c(OC)c1`: the IC50 with HT-29 [1] is 900 nM; against Tubulin, more than 10000 nM; in the series on SK-OV-3, 2020 nM. In addition, in series [2], the remaining at 1.5 h, 15000 µM amounted to 99.2%. Further, the remaining at 22 h, 15000 µM in [3] turned out to be 92%. Besides, the Stability entry in series [4] was “Stable”.
In the case of `COc1ccc(/C=C2\c3cc(OC)c(OC)c(OC)c3CC[C@@H]2O)cc1C`, the IC50 with HT-29 [1] was 2560 nM; with SK-OV-3, 730 nM.
Regarding `COc1ccc(/C=C2\c3cc(OC)c(OC)c(OC)c3CC[C@H]2O)cc1`, the results for the IC50 in the series on HT-29 [1], against Tubulin and in the series with SK-OV-3 were 2600 nM, more than 10000 nM and 3780 nM, respectively. Further, in series [2], the remaining at 1.5 h, 15000 µM is 99.1%. Also, the remaining at 22 h, 15000 µM in series [3] stood at 93%. In addition, the Stability result in series [4] is on record as “Stable”.
As a reminder, the T/C is the ratio of treated to control. For `COc1ccc(/C=C\c2cc(OC)c(OC)c(OC)c2)cc1O` [COMBRETASTATIN A4], the IC50 with HT-29 [1] and in the series on SK-OV-3 was 1 nM throughout. Moreover, the Activity with Mus musculus [5] was found to be 1.7 g. For the same molecule, the remaining at 1.5 h, 15000 µM in [2] worked out at 99.1%. Also, the T/C in the series on HT-29 [6] is reported as 52%. In addition, the remaining at 22 h, 15000 µM in [3] was found to be 84%. Also, the Stability result in series [4] is reported as “Stable”.
As for `COc1ccc(/C=C2\c3cc(OC)c(OC)c(OC)c3CC[C@@H]2O)cc1N`, the IC50 in the series with HT-29 [1] is 160 nM; with SK-OV-3 it was 740 nM.
On to `COc1ccc2c(c1)CCC(=O)/C2=C/c1cc(OC)c(OC)c(OC)c1`, for which the figures for the IC50 with HT-29 [1], against Tubulin and in the series with SK-OV-3 were 130 nM, 3930 nM and 2 nM, respectively. Further, the remaining at 1.5 h, 15000 µM in series [2] turned out to be 52.8%.
With `COc1ccc(/C=C2\c3cc(OC)c(OC)c(OC)c3CC[C@@H]2O)cc1[N+](=O)[O-]`, the IC50 was found to be 1590 nM with HT-29 [1] and 4640 nM in the series on SK-OV-3.
On the same counts, the results for `COc1ccc(/C=C2\c3cc(OC)c(OC)c(OC)c3CC[C@@H]2O)cc1O` are 260 nM and 1060 nM.
In the case of `COc1ccc(/C=C2\c3cc(OC)c(OC)c(OC)c3CC[C@H]2O)cc1C`, the IC50 amounted to 3970 nM in the series with HT-29 [1] and 1340 nM with SK-OV-3.
For the molecule `COc1ccc2c(c1)CC[C@H](O)/C2=C/c1cc(OC)c(OC)c(OC)c1`, the IC50 is 1 nM with HT-29 [1], 410 nM against Tubulin and 1 nM with SK-OV-3. The values for the Activity with Mus musculus [5] and in the series on Mus musculus [9] were 2.3 g and 1.8 g, respectively. Moreover, the T/C is 37% in the series with HT-29 [7] and 61% with HT-29 [6]. Also, the remaining at 1.5 h, 15000 µM in series [2] worked out at 98.9%. In addition, the inhibition result in the series on HT-29 [8] is “Dose-dependent effect”. The remaining at 22 h, 15000 µM in [3] came out at 90.2%. Besides, the Stability entry in series [4] is on record as “Stable”.
In the case of `COc1ccc(/C=C2\c3cc(OC)c(OC)c(OC)c3CC[C@H]2O)cc1C#N`, the IC50 with HT-29 [1] was 200 nM; with SK-OV-3, 600 nM.
As for `COc1ccc(/C=C2\c3cc(OC)c(OC)c(OC)c3CC[C@@H]2O)cc1C(N)=O`, the figures for the IC50 with HT-29 [1] and in the series with SK-OV-3 were 550 nM and 1440 nM, respectively.
Regarding `COc1ccc(/C=C2\c3cc(OC)c(OC)c(OC)c3CC[C@@H]2O)cc1`, the values for the IC50 with HT-29 [1], at Tubulin and in the series on SK-OV-3 were 2460 nM, more than 10000 nM and 7030 nM, respectively. Moreover, in [2], the remaining at 1.5 h, 15000 µM came to 99.4%. Besides, in series [3], the remaining at 22 h, 15000 µM amounted to 92.6%. For the same molecule, the Stability entry in series [4] is on record as “Stable”.
As to `COc1ccc(/C=C2\c3cc(OC)c(OC)c(OC)c3CC[C@H]2O)cc1N`, the IC50 in the series on HT-29 [1] stood at 910 nM; with SK-OV-3 it was 1870 nM.
The matching figures for `COc1ccc(/C=C2\c3cc(OC)c(OC)c(OC)c3CC[C@@H]2O)cc1C#N`: 5 nM and 20 nM.
Regarding `COc1ccc(/C=C2\c3cc(OC)c(OC)c(OC)c3CC[C@H]2O)cc1[N+](=O)[O-]`, the IC50 in the series with HT-29 [1] and in the series on SK-OV-3 was more than 10000 nM throughout.
With `COc1ccc(/C=C2\c3cc(OC)c(OC)c(OC)c3CC[C@@H]2O)cc1F`, the IC50 was determined as 3 nM in the series on HT-29 [1], 5700 nM against Tubulin and 1 nM in the series on SK-OV-3.
With `COc1ccc(/C=C2\c3cc(OC)c(OC)c(OC)c3CC[C@H]2O)cc1C(N)=O`, the IC50 with HT-29 [1] amounted to 550 nM; with SK-OV-3, 1920 nM.
On the same counts, the results for `COc1ccc(/C=C2\c3cc(OC)c(OC)c(OC)c3CC[C@H]2O)cc1O` are 790 nM and 1590 nM.

For the origin of these results see ChEMBL document CHEMBL3414539, “Quantum chemistry calculation-aided structural optimization of combretastatin A-4-like tubulin polymerization inhibitors: improved stability and biological activity” (J Med Chem, 2015).
